Reference: ChEMBL document CHEMBL1144684, “Evaluation of a series of naphthamides as potent, orally active vascular endothelial growth factor receptor-2 tyrosine kinase inhibitors” (J Med Chem, 2008)

Legend:
HUVEC [1] = test: Selectivity of IC50 for VEGF-induced proliferation over IC50 for bFGF-induced proliferation of HUVEC; format: functional, Homo sapiens
How it was run: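 HUVECs were seeded at 3000 cells/well in DMEM/10% FBS with pen/strep and cultured for 22 h. They were preincubated 2 h with serially diluted compound, then stimulated with 50 ng/mL VEGF or 20 ng/mL bFGF for 72 h at 37 °C, 5% CO2. Cells were washed, frozen at -70 °C and stained with CyQuant. IC50s came from a four-parameter logistic fit, averaged over ≥2 experiments; the VEGF IC50 was compared against the bFGF IC50.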

Angiopoietin-1 receptor = Angiopoietin-1 receptor (Homo sapiens, UniProt Q02763); test: Inhibition of Tie2
[2] = biological target: Hepatocyte growth factor receptor (Homo sapiens, UniProt P08581); test: Inhibition of c-Met
[3] = biological target: Tyrosine-protein kinase Lck (Homo sapiens, UniProt P06239); test: Inhibition of Lck
Aurora kinase A = biological target: T1, Aurora kinase A (Homo sapiens, UniProt O14965); test: Inhibition of Aurora A
T1 sequence (O14965 whole entry): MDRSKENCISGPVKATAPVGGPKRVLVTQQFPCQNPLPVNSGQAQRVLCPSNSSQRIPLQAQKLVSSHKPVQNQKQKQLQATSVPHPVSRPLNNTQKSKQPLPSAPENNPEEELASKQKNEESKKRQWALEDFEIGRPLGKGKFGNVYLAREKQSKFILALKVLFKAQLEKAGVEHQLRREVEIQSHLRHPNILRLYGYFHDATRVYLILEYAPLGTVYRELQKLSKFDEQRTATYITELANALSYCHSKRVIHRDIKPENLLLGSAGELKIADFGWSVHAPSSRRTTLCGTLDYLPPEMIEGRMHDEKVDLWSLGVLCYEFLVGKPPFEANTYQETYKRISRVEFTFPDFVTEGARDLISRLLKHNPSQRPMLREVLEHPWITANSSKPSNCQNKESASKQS

HUVEC [4] = test: Inhibition of VEGF-induced proliferation of HUVEC; format: functional, cell-based; details: Homo sapiens
HUVEC [5] = test: Inhibition of bFGF-induced proliferation of HUVEC; format: functional, cell-based; details: Homo sapiens
How it was run: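 HUVEC seeded at 3000/well in DMEM with 10% FBS, 22 h; 2 h preincubation with serial compound dilutions, then 50 ng/mL VEGF or 20 ng/mL bFGF for 72 h at 37 °C. Freeze–thaw, CyQuant DNA dye read-out; IC50 by four-parameter logistic fit, averaged over ≥2 experiments.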

[6] = biological target: Vascular endothelial growth factor receptor 2 (Homo sapiens, UniProt P35968)
Aurora kinase B = Aurora kinase B (Homo sapiens, UniProt Q96GD4); test: Inhibition of Aurora B
Sequence of Aurora kinase B (Q96GD4 whole entry): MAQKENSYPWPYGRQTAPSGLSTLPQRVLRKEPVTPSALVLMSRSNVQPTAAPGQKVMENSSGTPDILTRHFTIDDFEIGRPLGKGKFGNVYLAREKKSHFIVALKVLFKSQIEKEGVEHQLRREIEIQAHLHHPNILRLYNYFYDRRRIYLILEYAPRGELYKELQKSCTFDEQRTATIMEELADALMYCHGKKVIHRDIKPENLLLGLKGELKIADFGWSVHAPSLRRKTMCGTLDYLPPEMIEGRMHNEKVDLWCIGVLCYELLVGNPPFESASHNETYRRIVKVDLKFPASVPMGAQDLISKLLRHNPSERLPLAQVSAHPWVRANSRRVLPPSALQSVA

Sequence of Hepatocyte growth factor receptor (P08581 whole entry): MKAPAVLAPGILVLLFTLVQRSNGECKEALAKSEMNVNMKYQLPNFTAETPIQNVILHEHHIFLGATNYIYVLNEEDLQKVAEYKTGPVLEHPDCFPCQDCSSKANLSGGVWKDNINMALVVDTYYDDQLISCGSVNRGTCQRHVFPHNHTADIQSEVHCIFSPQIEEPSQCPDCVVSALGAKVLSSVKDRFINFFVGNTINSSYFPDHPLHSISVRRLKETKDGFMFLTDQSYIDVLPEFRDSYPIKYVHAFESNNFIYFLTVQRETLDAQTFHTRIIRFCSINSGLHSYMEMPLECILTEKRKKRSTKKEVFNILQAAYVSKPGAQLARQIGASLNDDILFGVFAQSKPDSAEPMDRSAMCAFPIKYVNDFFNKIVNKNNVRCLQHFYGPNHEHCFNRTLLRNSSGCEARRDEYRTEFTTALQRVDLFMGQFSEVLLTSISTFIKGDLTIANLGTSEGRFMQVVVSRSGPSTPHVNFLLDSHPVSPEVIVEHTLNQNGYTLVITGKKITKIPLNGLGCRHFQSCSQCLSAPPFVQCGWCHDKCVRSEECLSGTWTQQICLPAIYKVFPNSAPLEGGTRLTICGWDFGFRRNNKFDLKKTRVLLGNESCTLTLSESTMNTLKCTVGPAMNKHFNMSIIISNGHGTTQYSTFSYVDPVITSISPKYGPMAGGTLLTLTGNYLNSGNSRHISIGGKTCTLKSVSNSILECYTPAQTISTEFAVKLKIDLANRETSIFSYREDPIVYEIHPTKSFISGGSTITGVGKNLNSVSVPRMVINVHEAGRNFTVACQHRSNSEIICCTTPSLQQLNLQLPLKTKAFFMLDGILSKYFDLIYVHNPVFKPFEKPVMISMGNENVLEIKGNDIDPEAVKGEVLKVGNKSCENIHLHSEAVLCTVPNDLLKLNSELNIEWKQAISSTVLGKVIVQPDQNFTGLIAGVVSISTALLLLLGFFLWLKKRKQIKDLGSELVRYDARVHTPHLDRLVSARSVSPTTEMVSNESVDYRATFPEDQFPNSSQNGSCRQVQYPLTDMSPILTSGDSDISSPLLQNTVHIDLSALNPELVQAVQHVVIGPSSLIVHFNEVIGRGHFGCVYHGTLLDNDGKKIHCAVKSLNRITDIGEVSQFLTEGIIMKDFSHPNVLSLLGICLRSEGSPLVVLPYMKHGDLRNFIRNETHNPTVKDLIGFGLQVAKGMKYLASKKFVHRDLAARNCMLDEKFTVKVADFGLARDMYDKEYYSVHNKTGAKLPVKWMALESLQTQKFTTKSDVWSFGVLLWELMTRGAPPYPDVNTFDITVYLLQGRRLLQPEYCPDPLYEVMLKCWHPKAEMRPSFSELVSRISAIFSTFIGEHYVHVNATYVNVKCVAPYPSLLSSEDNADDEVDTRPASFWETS
Sequence of Angiopoietin-1 receptor (Q02763 whole entry): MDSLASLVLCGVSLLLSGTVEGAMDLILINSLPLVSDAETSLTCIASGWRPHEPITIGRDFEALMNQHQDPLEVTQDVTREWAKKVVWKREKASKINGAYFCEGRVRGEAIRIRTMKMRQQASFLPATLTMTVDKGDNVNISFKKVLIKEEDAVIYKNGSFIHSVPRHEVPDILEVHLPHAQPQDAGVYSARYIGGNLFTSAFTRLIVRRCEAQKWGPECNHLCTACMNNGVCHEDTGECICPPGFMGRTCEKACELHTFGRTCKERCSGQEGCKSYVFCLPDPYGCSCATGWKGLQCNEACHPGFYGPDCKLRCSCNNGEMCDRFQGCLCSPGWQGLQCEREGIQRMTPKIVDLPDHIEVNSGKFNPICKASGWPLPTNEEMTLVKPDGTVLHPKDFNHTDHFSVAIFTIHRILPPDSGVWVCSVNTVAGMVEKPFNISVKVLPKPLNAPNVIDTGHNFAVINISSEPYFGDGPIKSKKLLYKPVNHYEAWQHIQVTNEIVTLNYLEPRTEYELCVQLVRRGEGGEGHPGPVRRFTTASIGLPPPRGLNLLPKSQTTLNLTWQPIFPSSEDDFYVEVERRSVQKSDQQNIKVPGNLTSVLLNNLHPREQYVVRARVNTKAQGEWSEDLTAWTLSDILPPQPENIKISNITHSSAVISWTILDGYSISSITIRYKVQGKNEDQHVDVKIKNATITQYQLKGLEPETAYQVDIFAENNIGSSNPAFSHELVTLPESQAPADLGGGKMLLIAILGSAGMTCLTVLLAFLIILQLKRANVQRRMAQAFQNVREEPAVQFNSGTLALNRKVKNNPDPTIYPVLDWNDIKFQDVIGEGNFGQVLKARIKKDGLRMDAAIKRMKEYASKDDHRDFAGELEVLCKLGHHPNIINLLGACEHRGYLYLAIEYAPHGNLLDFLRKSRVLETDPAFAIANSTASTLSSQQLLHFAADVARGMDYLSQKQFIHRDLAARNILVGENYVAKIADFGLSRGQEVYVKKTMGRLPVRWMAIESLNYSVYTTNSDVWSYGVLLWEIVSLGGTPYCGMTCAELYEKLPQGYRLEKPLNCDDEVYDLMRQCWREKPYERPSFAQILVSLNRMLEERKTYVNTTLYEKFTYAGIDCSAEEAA
Sequence of Vascular endothelial growth factor receptor 2 (P35968 whole entry): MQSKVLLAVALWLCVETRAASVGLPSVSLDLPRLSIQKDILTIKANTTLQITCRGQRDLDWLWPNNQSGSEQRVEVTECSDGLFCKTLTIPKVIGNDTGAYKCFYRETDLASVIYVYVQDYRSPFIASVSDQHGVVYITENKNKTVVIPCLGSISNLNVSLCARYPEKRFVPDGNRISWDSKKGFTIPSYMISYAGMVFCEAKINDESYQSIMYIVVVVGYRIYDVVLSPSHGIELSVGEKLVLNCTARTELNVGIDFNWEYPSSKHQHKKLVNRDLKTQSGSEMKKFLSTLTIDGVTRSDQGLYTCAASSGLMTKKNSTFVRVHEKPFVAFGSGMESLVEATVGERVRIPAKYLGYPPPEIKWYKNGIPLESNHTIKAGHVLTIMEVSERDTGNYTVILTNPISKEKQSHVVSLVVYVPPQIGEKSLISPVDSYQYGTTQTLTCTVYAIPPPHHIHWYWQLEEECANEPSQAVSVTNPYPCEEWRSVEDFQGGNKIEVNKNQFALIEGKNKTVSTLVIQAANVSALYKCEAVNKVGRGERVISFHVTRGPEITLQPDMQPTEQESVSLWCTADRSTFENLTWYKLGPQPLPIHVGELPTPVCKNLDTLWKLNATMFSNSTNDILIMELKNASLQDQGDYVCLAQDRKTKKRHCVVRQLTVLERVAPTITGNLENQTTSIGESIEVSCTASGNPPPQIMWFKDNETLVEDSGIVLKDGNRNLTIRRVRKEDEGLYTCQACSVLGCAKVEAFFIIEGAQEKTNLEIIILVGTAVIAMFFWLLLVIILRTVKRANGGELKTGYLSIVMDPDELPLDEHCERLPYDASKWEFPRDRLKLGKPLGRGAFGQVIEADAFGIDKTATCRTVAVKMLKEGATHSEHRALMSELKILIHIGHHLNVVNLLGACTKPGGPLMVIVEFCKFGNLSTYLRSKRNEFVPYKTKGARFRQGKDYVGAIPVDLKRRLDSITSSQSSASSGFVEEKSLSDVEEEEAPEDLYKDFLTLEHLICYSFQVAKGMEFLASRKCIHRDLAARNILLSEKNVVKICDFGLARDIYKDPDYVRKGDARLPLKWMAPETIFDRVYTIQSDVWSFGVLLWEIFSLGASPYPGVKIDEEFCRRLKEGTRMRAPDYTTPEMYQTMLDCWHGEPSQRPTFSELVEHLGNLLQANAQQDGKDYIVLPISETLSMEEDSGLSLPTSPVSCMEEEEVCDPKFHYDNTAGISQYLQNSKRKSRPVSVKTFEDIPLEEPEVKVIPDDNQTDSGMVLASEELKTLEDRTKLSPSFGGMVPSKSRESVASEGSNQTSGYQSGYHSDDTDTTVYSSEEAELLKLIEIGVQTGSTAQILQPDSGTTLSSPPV
Sequence of Tyrosine-protein kinase Lck (P06239 whole entry): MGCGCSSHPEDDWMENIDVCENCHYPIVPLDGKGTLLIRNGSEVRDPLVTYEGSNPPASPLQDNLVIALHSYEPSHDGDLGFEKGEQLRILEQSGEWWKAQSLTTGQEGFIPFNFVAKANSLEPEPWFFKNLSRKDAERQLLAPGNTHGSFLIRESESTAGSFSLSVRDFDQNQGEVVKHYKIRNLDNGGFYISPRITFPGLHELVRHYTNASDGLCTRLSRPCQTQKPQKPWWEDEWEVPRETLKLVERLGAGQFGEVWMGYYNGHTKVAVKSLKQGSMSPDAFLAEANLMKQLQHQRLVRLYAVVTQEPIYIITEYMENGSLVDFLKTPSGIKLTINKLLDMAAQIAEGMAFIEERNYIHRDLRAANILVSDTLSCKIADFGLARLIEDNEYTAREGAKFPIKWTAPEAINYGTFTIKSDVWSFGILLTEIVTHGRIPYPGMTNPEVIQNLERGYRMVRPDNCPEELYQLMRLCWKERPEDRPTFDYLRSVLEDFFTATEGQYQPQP

Row | Compound | Selectivity ratio (HUVEC [1]) | IC50 (Angiopoietin-1 receptor) [µM] | IC50 [2] [µM] | IC50 [3] [µM] | IC50 (Aurora kinase A) [µM] | IC50 (HUVEC [4]) [µM] | IC50 (HUVEC [5]) [µM] | IC50 [6] [µM] | IC50 (Aurora kinase B) [µM]
1 | COc1cc2nccc(Oc3ccc4c(C(=O)NC5CCC5)cccc4c3)c2cc1OC | >100 | 4 | 7.6 | 1 | 0.44 | 0.0068 | 1.14 | 0.0013 | –
2 | COc1cc2nccc(Oc3ccc4c(C(=O)NCC(F)(F)F)cccc4c3)c2cc1OC | – | 25 | 20 | 25 | 0.93 | 0.024 | 1.14 | 0.0038 | 0.016
3 | CNC(=O)c1cccc2cc(Oc3ccnc4cc(OC)c(OC)cc34)ccc12 | – | 25 | 20 | 0.7 | 3.6 | 0.00045 | 0.046 | – | 0.11
4 | COc1cc2nccc(Oc3ccc4c(C(=O)NC(C)C)cccc4c3)c2cc1OC | >100 | 25 | 20 | 1.8 | 3.6 | 0.0044 | 1.14 | 0.0059 | 0.19
5 | COc1cc2ncnc(Oc3ccc4c(C(N)=O)cccc4c3)c2cc1OC | – | 8.3 | 20 | – | 8.3 | 0.016 | – | – | 0.68
6 | COc1cc2nccc(Oc3ccc4c(C(=O)NC(C)(C)C)cccc4c3)c2cc1OC | >100 | 25 | 11 | 4.3 | 3.7 | – | – | 1.5 | –
7 | CCNC(=O)c1cccc2cc(Oc3ccnc4cc(OC)c(OC)cc34)ccc12 | >100 | 25 | 20 | 1.2 | 1.5 | 0.00033 | 0.15 | 0.0013 | 0.046
8 | COCCNC(=O)c1cccc2cc(Oc3ccnc4cc(OC)ccc34)ccc12 | >100 | 25 | 20 | – | 8.3 | 0.02 | – | 0.028 | –
9 | COc1cc2nccc(Oc3ccc4c(C(=O)NC5(C)CC5)cccc4c3)c2cc1OC | – | 1.1 | 5 | 2 | 0.56 | 0.07 | 1.14 | – | 0.062
10 | CCCNC(=O)c1cccc2cc(Oc3ccnc4cc(OC)c(OC)cc34)ccc12 | – | 4.3 | – | 1.3 | 1.7 | 0.0074 | 0.6 | – | –
11 | COc1cc2nccc(Oc3ccc4c(C(=O)NC5CCCC5)cccc4c3)c2cc1OC | >100 | 1.4 | 3.2 | 1.3 | 0.62 | 0.0066 | 1.14 | 0.015 | –
12 | COc1ccc2c(Oc3ccc4c(C(=O)NC5CC5)cccc4c3)ccnc2c1 | >100 | 8.3 | 20 | – | 8.3 | 0.0034 | – | 0.00045 | –
13 | COc1cc2nccc(Oc3ccc4c(C(=O)NCC5CC5)cccc4c3)c2cc1OC | – | 9.4 | 5.3 | 1.1 | 0.84 | 0.022 | 1.14 | 0.011 | 0.01
14 | COc1cc2ncnc(Oc3ccc4c(C(=O)NC5CC5)cccc4c3)c2cc1OC | >100 | 7.4 | 20 | – | 8.3 | 0.0073 | – | 0.0029 | 0.36
15 | COc1cc2nccc(Oc3ccc4c(C(N)=O)cccc4c3)c2cc1C(N)=O | – | 5.3 | 7.4 | – | 6.8 | – | – | – | 0.39
16 | COCCCNC(=O)c1cccc2cc(Oc3ccnc4cc(OC)c(OC)cc34)ccc12 | >100 | 8.3 | – | 1 | 3.5 | 0.0071 | – | 0.0042 | –
17 | COc1ccc2c(Oc3ccc4c(C(N)=O)cccc4c3)ccnc2c1 | – | 25 | 20 | – | 8.3 | 0.016 | – | – | 0.13
